Measured values: ChEMBL document CHEMBL1142469, “Identification of minimal sequence for HIV-1 fusion inhibitors” (Bioorg Med Chem, 2008)
Where a SMILES comes first, the peptide text is derived from it. [ ]: non-standard residue; d: D form. Aib = CC(C)(N)C(=O)O

Experiments:
[1] = tested on: Human immunodeficiency virus 1; assay: Antiviral activity against HIV1 in human HeLa-CD4-LTR-beta-gal (MAGI) cells assessed as inhibition of viral replication after 48 hrs by multinuclear activation of galactosidase indicator assay; details: Human immunodeficiency virus 1, HeLa
[2] = tested on: Human immunodeficiency virus 1; assay: Binding affinity to HIV1 heptad repeat 1 peptide N36 assessed as melting temperature of drug-HR1 peptide complex
In short: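 HR2 peptide and N36 (HR1) peptide mixed, each at 10 μM final in PBS pH 7.4, incubated 37 °C for 30 min, then followed by CD through thermal unfolding; Tm taken as the midpoint of the unfolding transition.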

Compound	EC50 [1] [nM]	Tm [2] [°C]
CC[C@H](C)[C@H](NC(=O)[C@H](CCCCN)NC(=O)[C@H](CCCCN)NC(=O)[C@H](CC(=O)O)NC(=O)[C@H](Cc1c[nH]c2ccccc12)NC(=O)[C@H](CCC(=O)O)NC(=O)[C@H](CCC(=O)O)NC(=O)[C@@H](N)Cc1c[nH]c2ccccc12)C(=O)N[C@@H](CCC(=O)O)C(=O)N[C@@H](CCC(=O)O)C(=O)N[C@@H](Cc1ccc(O)cc1)C(=O)N[C@H](C(=O)N[C@@H](CCCCN)C(=O)N[C@@H](CCCCN)C(=O)N[C@H](C(=O)N[C@@H](CCC(=O)O)C(=O)N[C@@H](CCC(=O)O)C(=O)N[C@@H](CC(C)C)C(=O)N[C@H](C(=O)N[C@@H](CCCCN)C(=O)N[C@@H](CCCCN)C(=O)N[C@@H](CO)C(=O)NC(C)(C)C(=O)N[C@@H](CCC(=O)O)C(=O)N[C@@H](CCC(N)=O)C(=O)N[C@@H](CCC(N)=O)C(=O)NC(C)(C)C(=O)N[C@@H](CCCCN)C(=O)N[C@@H](CC(N)=O)C(=O)O)[C@@H](C)CC)[C@@H](C)CC)[C@@H](C)O (H-WEEWDKKIEEYTKKIEELIKKS[Aib]EQQ[Aib]KN-OH)	7.1	
CC[C@H](C)[C@H](NC(=O)[C@H](CCCCN)NC(=O)[C@H](CCCCN)NC(=O)[C@H](CC(=O)O)NC(=O)[C@H](Cc1c[nH]c2ccccc12)NC(=O)[C@H](CCC(=O)O)NC(=O)[C@H](CCC(=O)O)NC(=O)[C@@H](N)Cc1c[nH]c2ccccc12)C(=O)N[C@@H](CCC(=O)O)C(=O)N[C@@H](CCC(=O)O)C(=O)N[C@@H](Cc1ccc(O)cc1)C(=O)N[C@H](C(=O)N[C@@H](CCCCN)C(=O)N[C@@H](CCCCN)C(=O)N[C@H](C(=O)N[C@@H](CCC(=O)O)C(=O)N[C@@H](CCC(=O)O)C(=O)N[C@@H](CC(C)C)C(=O)N[C@H](C(=O)N[C@@H](CCCCN)C(=O)N[C@@H](CCCCN)C(=O)N[C@@H](CO)C(=O)NC(C)(C)C(=O)NCC(=O)N[C@@H](CCC(N)=O)C(=O)N[C@@H](CCC(N)=O)C(=O)NC(C)(C)C(=O)NCC(=O)N[C@@H](CC(N)=O)C(=O)O)[C@@H](C)CC)[C@@H](C)CC)[C@@H](C)O (H-WEEWDKKIEEYTKKIEELIKKS[Aib]GQQ[Aib]GN-OH)	31.3	
CC[C@H](C)[C@H](NC(=O)[C@H](CCCCN)NC(=O)[C@H](CCCCN)NC(=O)[C@H](CC(=O)O)NC(=O)[C@H](Cc1c[nH]c2ccccc12)NC(=O)[C@H](CCC(=O)O)NC(=O)[C@H](CCC(=O)O)NC(=O)[C@@H](N)Cc1c[nH]c2ccccc12)C(=O)N[C@@H](CCC(=O)O)C(=O)N[C@@H](CCC(=O)O)C(=O)N[C@@H](Cc1ccc(O)cc1)C(=O)N[C@H](C(=O)N[C@@H](CCCCN)C(=O)N[C@@H](CCCCN)C(=O)N[C@H](C(=O)NC(C)(C)C(=O)N[C@@H](CCC(=O)O)C(=O)N[C@@H](CC(C)C)C(=O)N[C@H](C(=O)NC(C)(C)C(=O)N[C@@H](CCCCN)C(=O)N[C@@H](CO)C(=O)N[C@@H](CCC(=O)O)C(=O)N[C@@H](CCC(=O)O)C(=O)N[C@@H](CCC(N)=O)C(=O)N[C@@H](CCC(N)=O)C(=O)N[C@@H](CCCCN)C(=O)N[C@@H](CCCCN)C(=O)N[C@@H](CC(N)=O)C(=O)O)[C@@H](C)CC)[C@@H](C)CC)[C@@H](C)O (H-WEEWDKKIEEYTKKI[Aib]ELI[Aib]KSEEQQKKN-OH)	0.87	
CC[C@H](C)[C@H](NC(=O)[C@H](CCCCN)NC(=O)[C@H](CCCCN)NC(=O)[C@H](CC(=O)O)NC(=O)[C@H](Cc1c[nH]c2ccccc12)NC(=O)[C@H](CCC(=O)O)NC(=O)[C@H](CCC(=O)O)NC(=O)[C@@H](N)Cc1c[nH]c2ccccc12)C(=O)N[C@@H](CCC(=O)O)C(=O)N[C@@H](CCC(=O)O)C(=O)N[C@@H](Cc1ccc(O)cc1)C(=O)N[C@H](C(=O)N[C@@H](CCCCN)C(=O)N[C@@H](CCCCN)C(=O)N[C@H](C(=O)NC(C)(C)C(=O)NCC(=O)N[C@@H](CC(C)C)C(=O)N[C@H](C(=O)NC(C)(C)C(=O)NCC(=O)N[C@@H](CO)C(=O)N[C@@H](CCC(=O)O)C(=O)N[C@@H](CCC(=O)O)C(=O)N[C@@H](CCC(N)=O)C(=O)N[C@@H](CCC(N)=O)C(=O)N[C@@H](CCCCN)C(=O)N[C@@H](CCCCN)C(=O)N[C@@H](CC(N)=O)C(=O)O)[C@@H](C)CC)[C@@H](C)CC)[C@@H](C)O (H-WEEWDKKIEEYTKKI[Aib]GLI[Aib]GSEEQQKKN-OH)	25.6	
CC[C@H](C)[C@H](NC(=O)[C@H](CC(C)C)NC(=O)[C@H](CCC(=O)O)NC(=O)[C@H](CCC(=O)O)NC(=O)[C@@H](NC(=O)[C@H](CCCCN)NC(=O)C(C)(C)NC(=O)[C@@H](NC(=O)[C@H](Cc1ccc(O)cc1)NC(=O)[C@H](CCC(=O)O)NC(=O)C(C)(C)NC(=O)[C@@H](NC(=O)[C@H](CCCCN)NC(=O)[C@H](CCCCN)NC(=O)[C@H](CC(=O)O)NC(=O)[C@H](Cc1c[nH]c2ccccc12)NC(=O)[C@H](CCC(=O)O)NC(=O)[C@H](CCC(=O)O)NC(=O)[C@@H](N)Cc1c[nH]c2ccccc12)[C@@H](C)CC)[C@@H](C)O)[C@@H](C)CC)C(=O)N[C@@H](CCCCN)C(=O)N[C@@H](CCCCN)C(=O)N[C@@H](CO)C(=O)N[C@@H](CCC(=O)O)C(=O)N[C@@H](CCC(=O)O)C(=O)N[C@@H](CCC(N)=O)C(=O)N[C@@H](CCC(N)=O)C(=O)N[C@@H](CCCCN)C(=O)N[C@@H](CCCCN)C(=O)N[C@@H](CC(N)=O)C(=O)O (H-WEEWDKKI[Aib]EYT[Aib]KIEELIKKSEEQQKKN-OH)	2.15	
CC[C@H](C)[C@H](NC(=O)CNC(=O)C(C)(C)NC(=O)[C@@H](NC(=O)[C@H](Cc1ccc(O)cc1)NC(=O)CNC(=O)C(C)(C)NC(=O)[C@@H](NC(=O)[C@H](CCCCN)NC(=O)[C@H](CCCCN)NC(=O)[C@H](CC(=O)O)NC(=O)[C@H](Cc1c[nH]c2ccccc12)NC(=O)[C@H](CCC(=O)O)NC(=O)[C@H](CCC(=O)O)NC(=O)[C@@H](N)Cc1c[nH]c2ccccc12)[C@@H](C)CC)[C@@H](C)O)C(=O)N[C@@H](CCC(=O)O)C(=O)N[C@@H](CCC(=O)O)C(=O)N[C@@H](CC(C)C)C(=O)N[C@H](C(=O)N[C@@H](CCCCN)C(=O)N[C@@H](CCCCN)C(=O)N[C@@H](CO)C(=O)N[C@@H](CCC(=O)O)C(=O)N[C@@H](CCC(=O)O)C(=O)N[C@@H](CCC(N)=O)C(=O)N[C@@H](CCC(N)=O)C(=O)N[C@@H](CCCCN)C(=O)N[C@@H](CCCCN)C(=O)N[C@@H](CC(N)=O)C(=O)O)[C@@H](C)CC (H-WEEWDKKI[Aib]GYT[Aib]GIEELIKKSEEQQKKN-OH)	270	
CC[C@H](C)[C@H](NC(=O)[C@H](CC(C)C)NC(=O)[C@H](CCC(=O)O)NC(=O)[C@H](CCC(=O)O)NC(=O)[C@@H](NC(=O)[C@H](CCCCN)NC(=O)[C@H](CCCCN)NC(=O)[C@@H](NC(=O)[C@H](Cc1ccc(O)cc1)NC(=O)[C@H](CCC(=O)O)NC(=O)[C@H](CCC(=O)O)NC(=O)[C@@H](NC(=O)[C@H](CCCCN)NC(=O)C(C)(C)NC(=O)[C@H](CC(=O)O)NC(=O)[C@H](Cc1c[nH]c2ccccc12)NC(=O)[C@H](CCC(=O)O)NC(=O)C(C)(C)NC(=O)[C@@H](N)Cc1c[nH]c2ccccc12)[C@@H](C)CC)[C@@H](C)O)[C@@H](C)CC)C(=O)N[C@@H](CCCCN)C(=O)N[C@@H](CCCCN)C(=O)N[C@@H](CO)C(=O)N[C@@H](CCC(=O)O)C(=O)N[C@@H](CCC(=O)O)C(=O)N[C@@H](CCC(N)=O)C(=O)N[C@@H](CCC(N)=O)C(=O)N[C@@H](CCCCN)C(=O)N[C@@H](CCCCN)C(=O)N[C@@H](CC(N)=O)C(=O)O (H-W[Aib]EWD[Aib]KIEEYTKKIEELIKKSEEQQKKN-OH)	0.54	
CC[C@H](C)[C@H](NC(=O)CNC(=O)C(C)(C)NC(=O)[C@H](CC(=O)O)NC(=O)[C@H](Cc1c[nH]c2ccccc12)NC(=O)CNC(=O)C(C)(C)NC(=O)[C@@H](N)Cc1c[nH]c2ccccc12)C(=O)N[C@@H](CCC(=O)O)C(=O)N[C@@H](CCC(=O)O)C(=O)N[C@@H](Cc1ccc(O)cc1)C(=O)N[C@H](C(=O)N[C@@H](CCCCN)C(=O)N[C@@H](CCCCN)C(=O)N[C@H](C(=O)N[C@@H](CCC(=O)O)C(=O)N[C@@H](CCC(=O)O)C(=O)N[C@@H](CC(C)C)C(=O)N[C@H](C(=O)N[C@@H](CCCCN)C(=O)N[C@@H](CCCCN)C(=O)N[C@@H](CO)C(=O)N[C@@H](CCC(=O)O)C(=O)N[C@@H](CCC(=O)O)C(=O)N[C@@H](CCC(N)=O)C(=O)N[C@@H](CCC(N)=O)C(=O)N[C@@H](CCCCN)C(=O)N[C@@H](CCCCN)C(=O)N[C@@H](CC(N)=O)C(=O)O)[C@@H](C)CC)[C@@H](C)CC)[C@@H](C)O (H-W[Aib]GWD[Aib]GIEEYTKKIEELIKKSEEQQKKN-OH)	37.5	
H-WEEWDKKIEEYTKKIEELIKKS-OH	60	63.5
H-WEEWDKKIEEYTKKIEELIKKSEEQQKKN-OH	0.46	65
H-WEEWDKKIEEYTKKIEELIKKSEEQQKKNEEELKK-OH	0.39	71.5
H-WMEWDREINNYTSLIHSLIEES-OH	> 1000	38.5
H-WMEWDREINNYTSLIHSLIEESQNQQEKN-OH	46	48.5
H-YTSLIEELIKKSEEQQKKNEEELKKLEEWAKKWNWF-OH	1.8	
enfuvirtide	15	
